Experimental data published in ChEMBL document CHEMBL2034978, “Synthesis and evaluation of curcumin-related compounds for anticancer activity” (Eur J Med Chem, 2012).
Activity calls are given as the source filed them. No cut-off for these calls is given here.

Key:
HT-29 [1] = assay: Cytotoxicity against human HT-29 cells after 72 hrs by MTT assay; assay type: functional, cell-based; details: HT-29, 72 h
Summary of the method: (§1)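 Seeded at 0.2 × 10⁵ cells/ml, grown 24 h, then exposed 72 h to a range of concentrations (upper limit 30). MTT read-out: formazan dissolved in DMSO, absorbance at 540 nm, growth expressed as percent of DMSO-treated cells.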

HT-29 [2] = assay: Ratio of curcumin IC50 to compound IC50 for human HT-29 cells; assay type: functional
Summary of the method: (§2)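 Curcumin served as positive control in each incubation, with its growth-inhibition data averaged across experiments.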

PC-3 [3] = assay: Inhibition of Akt phosphorylation in human PC3 cells at 0.5 uM after 24 hrs by Western blotting relative to beta-actin; assay type: cell-based
Summary of the method: (§3)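 PC-3 cells were seeded at 1 × 10⁵ cells/ml in 100 mm dishes, grown 24 h, then treated 24 h. Cells were lysed in Tris-HCl pH 7.4 buffer containing NaF, pyrophosphate, orthovanadate and Triton X-100, and lysates cleared at 12,000×g. Blots on PVDF were probed with anti-phospho-Akt or anti-phospho-Erk1/2, detected by ECL, quantified by optical density and normalized to β-actin.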

[4] = molecular target: Mitogen-activated protein kinase; ERK1/ERK2 (Homo sapiens) (UniProt P27361+P28482); assay: Inhibition of ERK1/2 phosphorylation in human PC3 cells at 0.5 uM after 24 hrs by Western blotting relative to beta-actin; assay type: cell-based; details: PC-3; summary of the method: as §3
Mitogen-activated protein kinase; ERK1/ERK2 (Homo sapiens), sequence (P27361 whole entry, looked up): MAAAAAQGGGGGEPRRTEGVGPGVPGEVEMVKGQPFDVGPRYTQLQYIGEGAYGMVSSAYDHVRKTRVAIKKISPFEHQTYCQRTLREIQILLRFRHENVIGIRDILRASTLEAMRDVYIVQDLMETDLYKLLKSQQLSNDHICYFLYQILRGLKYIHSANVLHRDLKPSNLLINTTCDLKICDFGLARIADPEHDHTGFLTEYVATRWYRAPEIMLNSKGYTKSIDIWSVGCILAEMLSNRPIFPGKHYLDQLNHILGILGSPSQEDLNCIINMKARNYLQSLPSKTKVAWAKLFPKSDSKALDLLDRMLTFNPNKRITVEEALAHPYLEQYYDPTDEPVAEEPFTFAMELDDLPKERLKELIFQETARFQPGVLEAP
Mitogen-activated protein kinase; ERK1/ERK2 (Homo sapiens), sequence (P28482 whole entry, looked up): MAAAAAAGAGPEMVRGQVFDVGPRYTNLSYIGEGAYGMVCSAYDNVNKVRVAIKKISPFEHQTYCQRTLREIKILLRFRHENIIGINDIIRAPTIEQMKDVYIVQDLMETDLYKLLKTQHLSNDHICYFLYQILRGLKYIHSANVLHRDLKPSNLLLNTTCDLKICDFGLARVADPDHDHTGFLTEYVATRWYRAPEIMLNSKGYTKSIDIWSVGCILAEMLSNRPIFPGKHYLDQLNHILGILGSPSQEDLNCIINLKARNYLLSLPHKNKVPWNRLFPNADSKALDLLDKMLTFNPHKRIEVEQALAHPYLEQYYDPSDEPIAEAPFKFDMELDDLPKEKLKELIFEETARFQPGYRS

PC-3 [5] = assay: Cytotoxicity against human PC3 cells after 72 hrs by MTT assay; assay type: functional, cell-based; details: PC-3, 72 h; summary of the method: as §1
PC-3 [6] = assay: Induction of apoptosis in human PC3 cells at <1 uM after 96 hrs by morphology analysis; assay type: functional, cell-based
PANC-1 [7] = assay: Cytotoxicity against human PANC1 cells after 72 hrs by MTT assay; assay type: functional, cell-based; details: PANC-1, 72 h; summary of the method: as §1
PC-3 [8] = assay: Ratio of curcumin IC50 to compound IC50 for human PC3 cells; assay type: functional; summary of the method: as §2
PANC-1 [9] = assay: Ratio of curcumin IC50 to compound IC50 for human PANC1 cells; assay type: functional; summary of the method: as §2

inhibition [4]: Active
Structure (SMILES): O=C1/C(=C/c2ccccn2)CSC/C1=C\c1ccccn1
IC50 (HT-29 [1]): 760 nM | Ratio IC50 (HT-29 [2]): 21 | inhibition (PC-3 [3]): inactive | IC50 (PC-3 [5]): 520 nM | Activity (PC-3 [6]): Active | IC50 (PANC-1 [7]): 700 nM | Ratio IC50 (PC-3 [8]): 21 | Ratio IC50 (PANC-1 [9]): 21
